Assay results from different studies.
Compare with care: the assays were run in different laboratories.
CA2: Carbonic anhydrase 2 (CA2, Homo sapiens, UniProt P00918)
LATS1: Serine/threonine-protein kinase LATS1 (LATS1, Homo sapiens, UniProt O95835)
ADRA2A: Alpha-2A adrenergic receptor (ADRA2A, Homo sapiens, UniProt P08913)
SLC18A2: Synaptic vesicular amine transporter (SLC18A2, Homo sapiens, UniProt Q05940)

SMILES	target	test	conditions	measurement	value
COc1cc(C)c(/C=C/C(C)=C/C=C/C(C)=C/C(=O)O)c(C)c1C	CA2	enzyme activity, inhibitor, absorbance	pH 7.4	IC50	12600 nM
Cc1cc(-c2ccnc3[nH]cc(F)c23)cc(F)c1[C@@]1(O)[C@H](C)CN(C(=O)CN)C[C@@H]1C	LATS1	target engagement in cells, BRET		IC50	6.1 nM
Cc1cc(Oc2ncccc2CN2CCN(c3ccccc3)CC2)ccc1-c1c(C)c(=O)[nH]c(=O)n1C	ADRA2A	cAMP, agonist, luciferase		EC50	10700 nM
Cc1cc(C#CC2(O)CCCCC2)cc2c1cc(C(=O)O)n2-c1ccccc1	Microphthalmia-associated transcription factor (Homo sapiens, UniProt O75030)	binding, ITC		Kd	3500 nM
O=C1Nc2ccc(Cl)cc2[C@@](C#CC2CC2)(C(F)(F)F)O1	SLC18A2	transporter uptake, inhibitor		IC50	6120 nM
Cc1cc(Oc2ncccc2CN2CCN(c3ccccc3Br)CC2)ccc1-c1c(C)c(=O)[nH]c(=O)n1C	ADRA2A	ligand displacement, radioligand		Ki	135 nM
O=c1n(CCCN2CCN(c3cccc(Cl)c3)CC2)nc2ccccn12	SLC18A2	transporter uptake, inhibitor		IC50	2780 nM
Cc1cc(Oc2ncccc2CN2CCN(c3cccc4ccccc34)CC2)ccc1-c1c(C)c(=O)[nH]c(=O)n1C	ADRA2A	ligand displacement, radioligand		Ki	186 nM
CC(C)(C(=O)O)c1ccc(C(O)CCCN2CCC(C(O)(c3ccccc3)c3ccccc3)CC2)cc1 (centres unmarked)	Carbonic anhydrase 1 (CA1, Homo sapiens, UniProt P00915)	enzyme activity, inhibitor, absorbance	pH 7.4	IC50	19300 nM
OC1(c2ccc(-c3ccnc4[nH]cc(F)c34)cc2)CCCNC1 (centres unmarked)	LATS1	enzyme activity, inhibitor, radiometric		IC50	26 nM
O=C(c1ccc(OCCN2CCCCC2)cc1)c1c(-c2ccc(O)cc2)sc2cc(O)ccc12	SLC18A2	transporter uptake, inhibitor, radiometric	cell membranes	IC50	127 nM
Cc1cc(Oc2ncccc2CN2CCN(CCc3ccccc3)CC2)ccc1-c1c(C)c(=O)[nH]c(=O)n1C	ADRA2A	ligand displacement, radioligand		Ki	2540 nM
Nc1nc2c(ncn2COCCO)c(=O)[nH]1	CA2	enzyme activity, inhibitor, absorbance	pH 7.4	IC50	13800 nM
O=C(CCCN1CCC(O)(c2ccc(Br)cc2)CC1)c1ccc(F)cc1	SLC18A2	transporter uptake, inhibitor		IC50	92 nM
Cc1cc(-c2ccnc3[nH]cc(F)c23)cc(F)c1[C@@]1(O)[C@H](C)CN(C2CCS(=O)(=O)CC2)C[C@@H]1C	LATS1	binding, TR-FRET		Kd	2.5 nM
Cc1cc(Oc2ncccc2CN2CCN(Cc3ccc(F)cc3)CC2)ccc1-c1c(C)c(=O)[nH]c(=O)n1C	ADRA2A	ligand displacement, radioligand		Ki	2210 nM
Cc1ccccc1N1CCN(CCc2nnc3n2CCCC3)CC1	SLC18A2	transporter uptake, inhibitor		IC50	566 nM
CC1CNCCC1(O)c1ccc(-c2ccnc3[nH]cc(F)c23)cc1 (centres unmarked)	LATS1	enzyme activity, inhibitor, radiometric		IC50	9.8 nM
Cc1cnc(Nc2ccc(OCCN3CCCC3)cc2)nc1Nc1cccc(S(=O)(=O)NC(C)(C)C)c1	SLC18A2	transporter uptake, inhibitor, radiometric	cell membranes	IC50	418 nM
COc1ccc(Cl)cc1N1CCN(Cc2cccnc2Oc2ccc(-c3c(C)c(=O)[nH]c(=O)n3C)c(C)c2)CC1	ADRA2A	ligand displacement, radioligand		Ki	76.5 nM
